Assay outcomes from PubChem BioAssay.
APJ ag: agonists of human APJ apelin receptor | P35414 | CHO-K1 APJ PathHunter beta-arrestin, luminescence; 0% DMSO wells, 100% apelin | activation, % at 20 µM | hit rate 0.11% among 330,000 | AID 2520;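 active = activation more than six SD over the plate average, tested at 20 µM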;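 note: 0% = DMSO alone and 100% = apelin-13 at 10 nM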
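Test system: CHO-K1 APJ beta-arrestin complementation cell line | Compound: Single test compound dose, 20 µM final, 1% DMSO | Incubation: Compound 90 min 25 °C, reagent 1 h | Measured by: beta-gal luminescence | Read-out basis: APJ–arrestin association signal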
APJ antagonist: APJ receptor antagonism; P35414; CHO-K1 APJ beta-arrestin complementation, luminescence; hit rate 0.32% among 330,000; inhibition, % at 20 µM;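 active = inhibition above about 40% at 20 µM, limit read from the data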;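 note: cells challenged with 10 nM apelin-13 agonist together with compound; plate controls were apelin-13 plus DMSO wells for no effect and DMSO wells lacking apelin-13 for full effect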
EBI2 block: blocks human EBI2 receptor beta-arrestin signaling | hit rate 0.81% among 360,000 | inhibition, % at 5 µM | EBI2 beta-arrestin recruitment, luminescence, 7a,25-OHC stimulated | AID 651636 | P32249; in the data active = inhibition above about 38%;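 note: enzyme fragment complementation signal reports receptor beta-arrestin coupling in cells; 0% = agonist plus DMSO wells and 100% = wells without agonist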
CXCR6 inh: inhibitors of human CXCR6 receptor; O00574; CHO-K1 PathHunter CXCR6 beta-arrestin, luminescence; inhibition, % at 20 µM; hit rate 0.36% among 360,000; AID 602244; in the data active = inhibition above about 34%, passing the limit was not always enough;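 note: antagonist mode with CXCL16 agonist at 10 nM final; 0% = 10 nM CXCL16 with DMSO and 100% = unstimulated wells without agonist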
CCR6 antag: antagonists of human CCR6 receptor; AID 493098; hit rate 0.49% among 340,000; inhibition, % at 20 µM; P51684; CHO-K1 CCR6 PathHunter beta-arrestin, luminescence, CCL20-stimulated;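 active = compounds whose inhibition of the agonist-driven luminescence signal at 20 µM reaches about 50%, limit read from the data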;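 note: cells stimulated with CCL20 at 14 nM final; plate controls were DMSO with CCL20 for no effect and DMSO without agonist for full effect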
Target sequence (P51684 whole entry, looked up): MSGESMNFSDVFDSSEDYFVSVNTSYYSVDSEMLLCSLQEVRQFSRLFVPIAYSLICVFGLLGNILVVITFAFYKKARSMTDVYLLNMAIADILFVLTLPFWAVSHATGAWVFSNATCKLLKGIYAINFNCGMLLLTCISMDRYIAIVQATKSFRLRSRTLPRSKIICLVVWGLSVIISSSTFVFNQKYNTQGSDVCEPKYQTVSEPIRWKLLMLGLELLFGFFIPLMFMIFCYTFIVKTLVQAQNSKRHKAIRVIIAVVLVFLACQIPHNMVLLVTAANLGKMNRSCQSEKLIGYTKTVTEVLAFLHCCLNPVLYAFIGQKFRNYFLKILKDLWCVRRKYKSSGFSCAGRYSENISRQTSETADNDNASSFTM
EBI2 antag conf: confirmation of human EBI2 receptor antagonists. shares compounds with EBI2 block. EBI2 beta-arrestin luminescence, 7a,25-OHC antagonism. inhibition, % at 5 µM. hit rate 29% among 2,400. AID 651997;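 active = inhibition of at least 50%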
EBI2 ag: activates EBI2, counter-screen for EBI2 antagonists; shares compounds with EBI2 block; EBI2-expressing cells, agonist mode, luminescence, 60 min; 0% vehicle, 100% 7α,25-dihydroxycholesterol control; activation, % at 5 µM; 2,400 tested, under 10 active;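 active = activation of at least 50%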
bGal counter: inhibits E. coli beta-galactosidase, counter-screen for EBI2 antagonists; hit rate 1% among 2,400; purified beta-galactosidase, luminescent Galacton Star, 15 min; inhibition, % at 5 µM; shares compounds with EBI2 block;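 active = replicate-average signal at least 3 plate SD below neutral wells, shown as high inhibition, flagging enzyme-inhibiting false positives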;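 note: 0% = DMSO wells with enzyme and 100% = wells lacking enzyme; higher means stronger loss of beta-gal luminescence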
The depositor's hits bear a star. Shown are actives, neighbours in structure and some others; about 1.5% of the full set was active somewhere.

What do the screens show for `COc1cc(/C=N/NC(N)=S)cc(Br)c1OCc1ccccc1F`?
APJ ag: -3.3; APJ antagonist: -1.5; EBI2 block: 33.5; CXCR6 inh: -0.2; CCR6 antag: 30.9

What do the screens show for `CCCC(=O)Nc1ccc(N2CCN(C(=O)c3cc4ccccc4o3)CC2)cc1`?
APJ ag: -3.3; APJ antagonist: -2.4; EBI2 block: 9.8; CXCR6 inh: -4.1; CCR6 antag: 1.1

Results for O=c1c(Cl)c(O)ccn1C1OC(CO)C(O)C1O (configuration not stated) ?
EBI2 block: -2.3; CXCR6 inh: -2.2; CCR6 antag: -0.9

What do the screens show for `O=C(N/N=C/c1c[nH]c2ccccc12)c1ccccc1`?
APJ ag: -0.5; APJ antagonist: 6.8; EBI2 block: -5.6; CXCR6 inh: -2.5; CCR6 antag: 4.0

What do the screens show for `Cc1cccc(C)c1NC(=O)C(c1ccccc1OC(F)(F)F)N1CCC(c2ccccc2)CC1` (configuration not stated)?
EBI2 block: 6.2

How did COc1ccc(N2CCN(C(=O)COc3ccc(Cl)cc3Cl)CC2)cc1 do in these assays?
APJ ag: -3.5; APJ antagonist: 20.7; EBI2 block: 51.3*; CXCR6 inh: -8.8; CCR6 antag: 2.7; EBI2 antag conf: 21.4; EBI2 ag: -1.8; bGal counter: -9.7

Results for COc1ccccc1N1CCN(C(=O)/C=C/c2ccc3c(c2)OCO3)CC1 ?
APJ ag: -1.0; APJ antagonist: 3.8; EBI2 block: 78.4*; CXCR6 inh: -6.9; CCR6 antag: 9.4; EBI2 antag conf: 55.6*; EBI2 ag: -0.6; bGal counter: -9.3

How did Cc1cc2nc(-c3ccc(F)cc3)c(CC(C)(C)C)n2c(C)c1Br do in these assays?
EBI2 block: -10.4; CXCR6 inh: -8.1

Results for O=C(COc1ccc(Cl)cc1)N1CCN(c2ncccn2)CC1 ?
APJ ag: -4.9; APJ antagonist: -21.5; EBI2 block: 72.6*; CXCR6 inh: -3.4; CCR6 antag: -14.0; EBI2 antag conf: 58.1*; EBI2 ag: 2.0; bGal counter: -1.8

How did S=C(NCc1ccco1)N1CCN(c2nc(-c3ccccc3)cs2)CC1 do in these assays?
APJ ag: 0.3; APJ antagonist: 4.6; EBI2 block: 10.3; CXCR6 inh: -8.3; CCR6 antag: -3.2

How did c1ccc2c(-c3ccc4nncn4c3)cncc2c1 do in these assays?
EBI2 block: -13.1; CXCR6 inh: -4.0

What do the screens show for `COc1ccc(-n2cc(-c3ccccc3)nc2SC)cc1`?
APJ ag: 0.8; APJ antagonist: 20.0; EBI2 block: 42.2*; CXCR6 inh: -0.8; CCR6 antag: 11.7; EBI2 antag conf: 34.5; EBI2 ag: -0.2; bGal counter: 3.5

Results for COc1ccc(N2CCN(C(=O)c3ccc4[nH]c(C)c(C)c4c3)CC2)cc1 ?
APJ ag: 4.6; APJ antagonist: -32.7; EBI2 block: 84.9*; CXCR6 inh: -3.7; CCR6 antag: 7.5; EBI2 antag conf: 72.6*; EBI2 ag: 1.3; bGal counter: -7.3

How did N#Cc1ccccc1OCC(=O)Nc1ccc2c(c1)OCO2 do in these assays?
EBI2 block: -3.7; CXCR6 inh: -5.0

Results for O=C(NCc1ccco1)c1cc([N+](=O)[O-])ccc1N1CCCCC1 ?
APJ ag: -3.8; APJ antagonist: 6.4; EBI2 block: 53.4*; CXCR6 inh: 0.2; CCR6 antag: 17.0; EBI2 antag conf: 39.0; EBI2 ag: 0.8; bGal counter: 3.0

How did COc1ccc(-c2noc(N3CCC(C(=O)NCc4ccc(Cl)cc4)CC3)n2)cc1 do in these assays?
APJ ag: -0.9; APJ antagonist: -3.0; EBI2 block: 47.2*; CXCR6 inh: -6.1; CCR6 antag: -10.4; EBI2 antag conf: 13.9; EBI2 ag: -1.6; bGal counter: -14.8

What do the screens show for `Cc1ccc(CN2C(=O)CSCC2(C)C(=O)NCc2ccccc2)cc1` (configuration not stated)?
EBI2 block: 2.8

How did COc1ccc(C(=O)C(=O)N2CCN(C(=O)OCc3ccccc3)CC2)cc1 do in these assays?
EBI2 block: 23.0

How did CCN(CC(=O)NCc1ccc(Cl)cc1)C(=O)CSc1ccc(Br)cc1 do in these assays?
APJ ag: -0.4; APJ antagonist: 4.7; EBI2 block: 67.8*; CXCR6 inh: 3.9; CCR6 antag: -1.5; EBI2 antag conf: 35.4; EBI2 ag: -0.1; bGal counter: 5.3

What do the screens show for `Cc1ccc2nc3n(c(=O)c2c1)-c1ccc(Cl)cc1C(=O)NC3Cc1ccccc1` (configuration not stated)?
APJ ag: -1.6; APJ antagonist: 9.8

Results for Cc1nc2cc(-c3ccc(Cl)cc3)nn2c(C)c1CCC(=O)NCc1ccco1 ?
APJ ag: -1.4; APJ antagonist: -14.6; EBI2 block: 49.7*; CXCR6 inh: -7.4; CCR6 antag: 4.9; EBI2 antag conf: 43.2; EBI2 ag: 0.5; bGal counter: 0.9

Results for COc1ccc(C(=O)N2CCN(c3ccc([N+](=O)[O-])c(-n4nc(C)cc4C)c3)CC2)cc1 ?
APJ ag: -0.7; APJ antagonist: -0.1; EBI2 block: 59.5*; CXCR6 inh: 5.5; CCR6 antag: 17.5; EBI2 antag conf: 24.2; EBI2 ag: -0.8; bGal counter: -5.6

Results for Cc1cc(C)c2c(=O)n3c(nc2c1)C(Cc1ccccc1)NC(=O)c1cc2ccccc2cc1-3 (configuration not stated) ?
EBI2 block: 76.3*; CXCR6 inh: 0.4; EBI2 antag conf: 37.8; EBI2 ag: -1.9; bGal counter: -11.3

What do the screens show for `CCOC(=O)[C@]12CCC=C1N(CCC1=CCCCC1)C(=O)[C@H](CC(=O)N1CCSCC1)C2`?
EBI2 block: -9.2; CXCR6 inh: -3.8

Results for CC(C)(C)N1C(=O)c2ccccc2NC(=O)C1C(=O)NCCc1ccccc1F (configuration not stated) ?
EBI2 block: -4.2

Results for Cc1cc(C)c2cc(C(=O)N3CCC(N4CCCCC4)CC3)[nH]c2c1 ?
APJ ag: -1.7; APJ antagonist: -15.1; EBI2 block: 46.0*; CXCR6 inh: 7.4; CCR6 antag: 15.2; EBI2 antag conf: 25.2; EBI2 ag: 0.1; bGal counter: 6.5
